Data: ChEMBL document CHEMBL1146591, “New polyhydroxy sterols: proteasome inhibitors from a marine sponge Acanthodendrilla sp” (J Nat Prod, 2003)
≈ marks a conversion by molar mass, not a printed value. Calls of active or inactive are those of the source. The calls are words filed in the database; no cut-off is given here.

How the values were obtained:
[1] = system: HeLa; assay: Cytotoxicity against human HeLa cells after 3 days by MTT assay; assay type: functional, cell-based; settings: 72 h
Method in brief: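 HeLa cells grown in DMEM with 10% fetal calf serum, penicillin and streptomycin, 37 °C, 5% CO2. Seeded at 3 × 10^3 cells/well, precultured 1 day, then given compounds at various concentrations for 3 days at 37 °C. MTT (0.2 mg/mL in medium) added for 4 h, then DMSO, and OD read at 570 nm.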

[2] = Inhibition of chymotrypsin like activity of partially purified rat liver proteasome; assay type: subcellular
Method in brief: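 Enzyme: proteasome-enriched pellet from rat liver homogenate (300 000g, 2 h). Preincubated with inhibitor 10 min at 30 °C in 50 mM Tris-HCl pH 7.8, 1 mM DTT, 5 mM EDTA, 0.02% SDS. Then 0.05 mM Suc-LLVY-MCA added, 1 h at 30 °C, stopped with 10% SDS, AMC fluorescence read (ex 380/em 460 nm). IC50 from duplicate measurements.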

[3] = organism: Rattus norvegicus; assay: Inhibition of chymotrypsin like activity of partially purified rat liver proteasome at 100 ug/mL; assay type: subcellular
Method in brief: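 Enzyme: proteasome-enriched pellet from rat liver (300 000g, 2 h). Preincubated with test material 10 min at 30 °C in 50 mM Tris-HCl pH 7.8, 1 mM DTT, 5 mM EDTA, 0.02% SDS. Then 0.05 mM Suc-LLVY-MCA added for 1 h at 30 °C. Stopped with 10% SDS and AMC fluorescence read (ex 380/em 460 nm).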

Compound: CC(=O)O[C@@H]1[C@@H]2[C@@H](OC(C)=O)C=C3[C@H](CC[C@]4(C)[C@@H]([C@H](C)[C@H](O)CCC(C)C)CC[C@@H]34)[C@@]2(C)CC[C@@H]1O [AGOSTEROL C]
- IC50 [1]: 22 µg/mL (≈ 42.4 µM)
- IC50 [2]: 10 µg/mL (≈ 19.3 µM)

Compound: CC(=O)O[C@@H]1[C@@H]2[C@@H](OC(C)=O)C=C3[C@H]([C@H](OC(C)=O)C[C@]4(C)[C@@H]([C@H](C)[C@H](O)CCC(C)C)CC[C@@H]34)[C@@]2(C)CC[C@@H]1O [AGOSTEROL G]
- IC50 [1]: 8.8 µg/mL (≈ 15.3 µM)
- IC50 [2]: 100 µg/mL (≈ 173 µM)

Compound: C=C(CC(O)C(C)(O)[C@H]1CC[C@H]2C3=C[C@H](OC(C)=O)[C@H]4[C@@H](OC(C)=O)[C@@H](O)CC[C@]4(C)[C@H]3CC[C@]12C)C(C)C (stereo not given in full) [AGOSTEROL C7]
- IC50 [1]: > 25 µg/mL
- IC50 [2]: 20 µg/mL (≈ 36.6 µM)

Compound: CC(=O)O[C@@H]1[C@@H]2[C@@H](OC(C)=O)C=C3[C@H](CC[C@]4(C)[C@@H]([C@@](C)(O)[C@H](O)CCC(C)C)CC[C@@H]34)[C@@]2(C)CC[C@@H]1O [AGOSTEROL C2]
- IC50 [1]: > 25 µg/mL
- IC50 [2]: 23 µg/mL (≈ 43 µM)

Compound: CC(=O)O[C@@H]1[C@@H]2[C@@H](OC(C)=O)C=C3[C@H]([C@H](O)C[C@]4(C)[C@@H]([C@H](C)[C@H](O)CCC(C)C)CC[C@@H]34)[C@@]2(C)CC[C@@H]1O [AGOSTEROL F]
- IC50 [1]: 16 µg/mL (≈ 29.9 µM)
- IC50 [2]: 35 µg/mL (≈ 65.5 µM)

Compound: C/C=C(\C[C@@H](O)[C@@H](C)[C@H]1CC[C@H]2C3=C[C@H](OC(C)=O)[C@H]4[C@@H](OC(C)=O)[C@@H](OC(C)=O)CC[C@]4(C)[C@@]3(O)CC[C@]12C)C(C)C [AGOSTEROL E3]
- Activity [3]: inactive
- IC50 [1]: 14 µg/mL (≈ 23.2 µM)

Compound: CC(=O)O[C@@H]1[C@@H]2[C@@H](OC(C)=O)C=C3[C@@H]4CC[C@H]([C@H](C)[C@H](O)CCC(C)C)[C@@]4(C)CC[C@]3(O)[C@@]2(C)CC[C@@H]1OC(C)=O [AGOSTEROL E]
- Activity [3]: inactive
- IC50 [1]: 25 µg/mL (≈ 43.3 µM)

Compound: C/C=C(\C[C@@H](O)[C@@H](C)[C@H]1CC[C@H]2C3=C[C@H](OC(C)=O)[C@H]4[C@@H](OC(C)=O)[C@@H](OC(C)=O)CC[C@]4(C)[C@H]3[C@H](O)C[C@]12C)C(C)C [AGOSTEROL A3]
- Activity [3]: inactive
- IC50 [1]: 10 µg/mL (≈ 16.6 µM)

Compound: CC(=O)O[C@@H]1[C@@H]2[C@@H](OC(C)=O)C=C3[C@H](CC[C@]4(C)[C@@H]([C@@](C)(O)[C@H](O)CCC(C)C)CC[C@@H]34)[C@@]2(C)CC[C@@H]1OC(C)=O [AGOSTEROL D2]
- IC50 [1]: 23 µg/mL (≈ 39.9 µM)
- IC50 [2]: 90 µg/mL (≈ 156 µM)

Compound: CC(=O)O[C@@H]1[C@@H]2[C@@H](OC(C)=O)C=C3[C@H]([C@H](O)C[C@]4(C)[C@@H]([C@H](C)[C@H](O)CCC(C)C)CC[C@@H]34)[C@@]2(C)CC[C@@H]1OC(C)=O [AGOSTEROL A]
- IC50 [1]: 25 µg/mL (≈ 43.3 µM)
- IC50 [2]: 50 µg/mL (≈ 86.7 µM)
